Compound activity: PubChem BioAssay, several laboratories
V-ATPase pH = regulators of yeast V-ATPase proton pumping, primary screen, pHLuorin cytosolic pH fluorescence; S. cerevisiae; response, % at 10 µM; 0.37% of 350,000 active; AID 504577, 2011; in the data active = response mostly above about 7.3%, no sharp cut-off; inactive = mostly below about 5.4%; also: actives read high
Granule exo inh = LAMP-1 surface exposure blockers, TALL-104 cells – cell-based, flow cytometry, MLPCN library, primary screen | TALL-104 LAMP-1 surface exposure; cells stimulated with thapsigargin and PMA | inhibition, % at 10 µM | 0.66% of 360,000 active | AID 651702, 2012;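 active = inhibition above about 55%, limit read from the data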
MPTP inh = mitochondrial permeability transition pore inhibitors, primary screen, biochemical, isolated mouse mitochondria, absorbance | Ca2+ swelling absorbance, 30 min | inhibition, % at 10 µM | 1.4% of 360,000 active;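 active = inhibition of 50% or more, scaled per plate between neutral and stimulator controls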;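 also: 0% = DMSO wells given calcium and 100% = 1 mM EGTA wells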
rCAG binder = binders of r(CAG) RNA repeats, primary screen, biochemical, fluorescence. r(CAG) RNA repeat, TO-PRO-1 dye displacement fluorescence. inhibition, % at 3 µM. 1.3% of 370,000 active;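 active = inhibition above the plate cutoff, the mean of all test compounds on that plate plus 3 SD, cut at about 35% in these data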;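 also: 0% = DMSO alone and 100% = 100 µM mitoxantrone as full dye displacement; higher means more dye released from RNA so lower well fluorescence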
Beta2AR agonist = beta2AR agonists driving receptor internalization, primary screen, cell-based, FAP fluorogen, flow cytometry; Beta-2 adrenergic receptor (Homo sapiens), P07550; Am2.2-beta2AR cells; response, % (concentration not given with the values); 0.43% of 340,000 active; AID 504454, 2011;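 active = response above a set limit, near 3 SD of response in nonfluorescent compounds, cut at about 42% in these data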
Target sequence (P07550 whole entry, looked up): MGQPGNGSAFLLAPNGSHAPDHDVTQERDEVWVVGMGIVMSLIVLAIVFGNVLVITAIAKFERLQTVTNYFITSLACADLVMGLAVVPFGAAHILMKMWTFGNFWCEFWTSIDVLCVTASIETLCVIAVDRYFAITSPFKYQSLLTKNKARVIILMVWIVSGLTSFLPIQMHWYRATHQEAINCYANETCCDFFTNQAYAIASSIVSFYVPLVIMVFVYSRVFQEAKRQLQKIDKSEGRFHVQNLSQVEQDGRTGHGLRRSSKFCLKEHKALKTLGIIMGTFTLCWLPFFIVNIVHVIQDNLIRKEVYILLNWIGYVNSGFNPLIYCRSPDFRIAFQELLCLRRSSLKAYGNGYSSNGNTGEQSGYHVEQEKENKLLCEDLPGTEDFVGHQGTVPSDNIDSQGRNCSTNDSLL
T cell HTS = modulators of CD8 T cell-vesicle binding, primary screen, mouse 2C CD8+ T cells, flow cytometry | response (vesicle binding), % at 7 µM | AID 2052, 2009 | 0.068% of 330,000 active | 2C CD8+ T cell-vesicle binding; active compounds read low;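 active = response, share of CD8 T cells binding vesicles, and their 90th percentile fluorescence all below set limits, cut at about 80% in these data, passing the limit was not always enough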;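 also: values below 100% mean blocked vesicle binding to the CD8+ T cells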
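Assay system – 2C mouse CD8+ T cells · Also added – QL9-loaded Drosophila micro-vesicles · Timing – Cell–vesicle co-incubation 1.5 h at 37 °C, staining 20 min on ice · Signal – flow cytometry of vesicle-bound cells · Measure – percent CD8+ FL2 mean versus row control · Controls – Peptide-free naked vesicles (low) and QL9 vesicles with 0.7% DMSO vehicle (high)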
Rh123 counter = fluorescence retest of MPTP screen hits in isolated mitochondria, single concentration. membrane potential, Rhodamine 123 fluorescence. inhibition, % at 10 µM. 78% of 5,000 active. AID 624504, 2012. shares compounds with MPTP inh; in the data active = inhibition above about 22%;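 also: 0% = DMSO vehicle and 100% = positive control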
MPTP swell DR = mitochondrial permeability transition pore inhibitors, dose response, biochemical, absorbance, uHTS hits; shares compounds with MPTP inh; isolated mitochondria swelling; IC50, µM; 58% of 780 active; AID 651561, 2012; in the data active = IC50 below about 20 µM
MPTP counter DR = fluorescent counter-screen in isolated mitochondria, dose response, counter-screen for MPTP inhibitor project, biochemical, fluorescence, uHTS hits; shares compounds with MPTP inh; isolated mitochondria counterscreen, fluorescence read-out; IC50, µM; 49% of 780 active; AID 651564, 2012; in the data active = IC50 below about 80 µM
The depositor's hits bear a star; i = inactive; nt = no result shown. This is a sample that favours compounds with a hit; in the whole collection about 3.8% have one here.

SMILES	V-ATPase pH	Granule exo inh	MPTP inh	rCAG binder	Beta2AR agonist	T cell HTS	Rh123 counter	others
CCOC(=O)Cn1c(=N)n(CCOc2cccc(C)c2)c2ccccc21	-1.2	1.0	87.9*	10.8	6.8	209.9	0.1	MPTP swell DR=5.33*;MPTP counter DR=56.7*
COc1ccc(C(C(=O)N(C)C2CCCC2)N(Cc2ccc(F)cc2)C(=O)c2csc(N3CCOCC3)n2)cc1OC (configuration not stated)	nt	nt	nt	-1.9	nt	nt	nt
NC(Cc1ccccc1)c1csc(Nc2ccc(C(=O)c3ccccc3)cc2)n1 (configuration not stated)	nt	11.2	8.6	11.8	nt	nt	nt
O=[N+]([O-])c1ccc(SNc2ccccc2)c([N+](=O)[O-])c1	-2.3	-3.2	36.1	6.5	-10.5	nt	nt
Cc1cc(C)cc(CC(=O)N2CCC2(C)C(=O)NS(=O)(=O)c2cccc(OC(F)F)c2)c1 (configuration not stated)	nt	2.4	-0.8	22.5	nt	nt	nt
CCn1c(SCC(=O)Nc2cccc3ccccc23)nnc1-c1cccs1	nt	nt	nt	2.8	nt	nt	nt
Cc1cc(C)cc(OCC(O)CN2CCC(CN3C(=O)c4cccc5cccc(c45)C3=O)CC2)c1 (configuration not stated)	9.7	30.0	98.5*	12.3	11.7	479.4	100.4*
Cc1nc2cc(-c3ccc(Cl)cc3)nn2c(C)c1CCC(=O)NC(C)c1ccc2c(c1)OCCO2 (configuration not stated)	5.5	-4.0	-0.4	4.7	-31.6	i	nt
C[C@@H]1COc2cc(NCCO)ccc2S(=O)(=O)N1	nt	nt	nt	3.5	nt	nt	nt
O=[N+]([O-])c1ccc(N/N=C/c2ccccc2)c(F)c1	0.8	-5.5	82.6*	11.5	7.2	227.4	79.9*
S=C(Nc1ccc(Br)cc1)NC1CCCC1	0.4	0.8	95.0*	-0.1	-3.4	256.1	97.3*
FC(F)Oc1ccc(NC(=S)NC23CC4CC(CC(C4)C2)C3)cc1	0.5	18.4	53.6*	-2.6	2.7	535.4	95.5*
O=C(/C=C/c1cccc([N+](=O)[O-])c1)NCCSCc1ccc(Cl)cc1	-1.9	19.6	51.4*	1.6	4.0	277.0	64.0*
CN(C)CCCNS(=O)(=O)c1ccc(N2CCN(Cc3ccc4c(c3)OCO4)CC2)c([N+](=O)[O-])c1	1.7	-2.4	87.2*	9.8	9.6	248.3	93.1*
Cc1ccc(SCCNC(=O)CN(c2ccc3c(c2)OCO3)S(C)(=O)=O)cc1	-3.6	0.4	-2.8	-5.4	-0.3	211.4	nt
FC(F)(F)c1ccccc1CN1CCCc2nc(-c3ccc(Br)cc3)ccc21	nt	nt	nt	6.7	nt	nt	nt
O=C1C2CC=CCC2C(=O)N1c1ccc(NCCc2ccc(O)cc2)c([N+](=O)[O-])c1 (configuration not stated)	2.6	0.7	91.4*	3.3	12.9	229.2	76.3*
Oc1ccccc1-c1n[nH]c(-c2ccccc2O)n1	6.3	-1.7	86.9*	13.2	9.3	nt	84.5*
Nc1nonc1C(=O)NCCNCc1cc(Br)ccc1OCc1ccccc1F	1.7	3.0	84.3*	-5.9	-3.4	833.0	79.8*
CC(C)S(=O)(=O)c1csc(NC(=O)Nc2ccc(Cl)cc2)c1	-1.1	7.3	76.3*	6.7	2.7	333.6	79.2*
CCOC(=O)C1(CCc2ccccc2)CCN(Cc2c(O)cccc2OC)CC1	-3.0	29.7	62.3*	-10.3	19.2	359.5	88.2*
CCC(CC)C(=O)Oc1c(Sc2ccccc2[N+](=O)[O-])c(C)nn1C(C)(C)C	-2.9	-12.1	0.9	2.4	9.8	637.9	nt
